Source: publication PMC3119707 (Reproduction (Cambridge, England), 2010)
Like-named read-outs stand apart in the source and are kept apart here.

Tests used:
[1] = test system: follicle-enclosed oocytes; assay: Nuclear envelope breakdown; format: cell-based, mouse
Method in brief: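 Meiotic resumption scored by viewing the oocyte nucleus through the follicle wall from above (20X/0.4 NA long working distance objective). Follicles from 23–24-day B6SJLF1 mice were cultured 24–32 h in FSH-containing, serum-free medium (3 mg/ml BSA), 37°C, 5% CO2, checked at 24 h, and only healthy prophase-arrested ones used. LH at 350 nM. Experiments discarded when <70% of LH controls reached NEBD by 5 h.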

[2] = test system: cGMP in mouse ovarian follicles; assay: cGMP ELISA assay in isolated ovarian follicles; format: cell-based
Method in brief: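 Cultured mouse antral follicles (24–32 h, FSH, 3 mg/ml BSA), treated 1 h with LH (350 nM) or epiregulin (100 nM), or 1 h 500 nM test compound then 1 h test compound + LH. 12–20 unfrozen follicles washed in Ca/Mg-free PBS, sonicated in 0.1 M HCl (±1% Triton X-100), heated 95°C 2 min, stored −80°C, assayed by cGMP ELISA. Concentration approximated from 20 nl estimated cellular volume; mean ± s.e.m.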

[3] = test system: gap junctions in mouse ovarian follicles; assay: Gap junction permeability by Alexa Fluor 350 tracer injection; format: cell-based; conditions: for MG/IC fluorescence ratio as percent of the basal level: one hour treatment, LH 350 nM, epiregulin 100 nM
Method in brief: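 Antral follicles (~320–400 μm) from 23–24-day B6SJLF1 mice, cultured 24–32 h at 37°C, 5% CO2, in phenol-red-free MEMα with FSH and 3 mg/ml BSA; 1 h LH (350 nM) or epiregulin. Follicle-enclosed oocyte microinjected with 2.5 mM Alexa Fluor 350 (326 Da); two-photon imaging 20 min later; mural granulosa/inner cumulus fluorescence ratio; mean ± s.e.m., n = follicles.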

[4] = test system: cGMP in mouse ovarian follicles; conditions: ref Vaccari et al. 2009, cited from earlier work
[5] = test system: gap junctions in mouse ovarian follicles; conditions: 10 μM U0126; ref Norris et al. 2008; cited from earlier work
[6] = test system: follicle-enclosed oocytes; conditions: U0126; ref Su et al., 2003; Norris et al. 2008; cited from earlier work
MAP kinase = conditions: 10 μM U0126; ref Norris et al. 2008; cited from earlier work
EGFR kinase = conditions: read-out: IC50, EGFR kinase activity; in vitro; ref Levitzki & Gazit 1995; cited from earlier work
EGFR [7] = target: T1, EGFR (Mus musculus, UniProt Q01279); conditions: 500 nM AG1478, follicles stimulated with LH; ref Panigone et al. 2008; cited from earlier work
ERK2 = ERK2 (Homo sapiens, UniProt P28482); assay: In vitro kinase profiling, ERK2; format: biochemical; conditions: 1 μM AG1478
EGFR [8] = target: T1, EGFR; assay: Immunoblot of EGFR phosphorylation on tyrosine 1068 in follicles; format: cell-based; conditions: 500 nM AG1478, follicles stimulated with LH
110 kinases = assay: In vitro kinase profiling panel; format: biochemical; conditions: for percent of activity remaining: 1 μM AG1478
ERK1 = ERK1 (Homo sapiens, UniProt P27361); assay: In vitro kinase profiling, ERK1; format: biochemical; conditions: 1 μM AG1478
Sequence of ERK1 (P27361 whole entry, species assumed): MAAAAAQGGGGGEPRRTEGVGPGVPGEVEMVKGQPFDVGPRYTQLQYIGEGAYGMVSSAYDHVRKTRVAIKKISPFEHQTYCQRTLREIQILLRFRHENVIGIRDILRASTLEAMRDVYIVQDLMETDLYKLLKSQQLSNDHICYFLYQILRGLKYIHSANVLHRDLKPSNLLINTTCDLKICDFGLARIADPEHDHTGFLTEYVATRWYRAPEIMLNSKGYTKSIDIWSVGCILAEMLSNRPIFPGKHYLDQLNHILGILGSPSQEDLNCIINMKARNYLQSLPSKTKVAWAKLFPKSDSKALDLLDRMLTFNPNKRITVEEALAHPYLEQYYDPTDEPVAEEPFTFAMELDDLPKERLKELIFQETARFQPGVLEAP

T1 sequence (Q01279 25-1210): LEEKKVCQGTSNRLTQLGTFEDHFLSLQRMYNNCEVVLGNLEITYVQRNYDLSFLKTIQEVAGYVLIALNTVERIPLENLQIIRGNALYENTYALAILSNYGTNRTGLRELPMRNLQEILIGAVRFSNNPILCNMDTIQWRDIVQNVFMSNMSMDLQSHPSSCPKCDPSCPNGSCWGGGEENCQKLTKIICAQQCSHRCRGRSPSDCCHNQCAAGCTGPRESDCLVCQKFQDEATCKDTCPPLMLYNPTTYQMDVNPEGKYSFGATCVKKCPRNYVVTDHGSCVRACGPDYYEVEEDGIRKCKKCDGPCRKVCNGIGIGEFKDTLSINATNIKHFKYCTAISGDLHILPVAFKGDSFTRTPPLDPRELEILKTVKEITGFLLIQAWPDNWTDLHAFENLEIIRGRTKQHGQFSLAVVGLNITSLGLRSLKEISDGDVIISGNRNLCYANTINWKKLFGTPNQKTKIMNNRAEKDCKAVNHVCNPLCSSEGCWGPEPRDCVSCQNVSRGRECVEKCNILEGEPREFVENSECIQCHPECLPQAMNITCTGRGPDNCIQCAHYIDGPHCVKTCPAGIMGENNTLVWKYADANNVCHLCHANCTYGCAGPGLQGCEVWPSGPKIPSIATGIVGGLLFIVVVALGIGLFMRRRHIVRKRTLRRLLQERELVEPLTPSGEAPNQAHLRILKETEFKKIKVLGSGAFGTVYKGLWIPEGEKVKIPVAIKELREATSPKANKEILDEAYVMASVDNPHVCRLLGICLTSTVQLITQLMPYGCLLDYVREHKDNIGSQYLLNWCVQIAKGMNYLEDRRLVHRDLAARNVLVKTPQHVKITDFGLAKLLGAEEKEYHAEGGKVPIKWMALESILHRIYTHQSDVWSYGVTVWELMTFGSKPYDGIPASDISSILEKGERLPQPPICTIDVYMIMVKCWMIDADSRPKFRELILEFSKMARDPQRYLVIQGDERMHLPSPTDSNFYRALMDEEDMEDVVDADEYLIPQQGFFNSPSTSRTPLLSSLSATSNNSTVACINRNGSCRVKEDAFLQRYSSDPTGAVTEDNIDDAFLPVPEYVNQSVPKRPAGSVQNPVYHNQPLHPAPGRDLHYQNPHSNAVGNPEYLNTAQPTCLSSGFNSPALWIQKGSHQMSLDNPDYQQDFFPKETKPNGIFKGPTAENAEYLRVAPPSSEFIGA
Sequence of ERK2 (P28482 whole entry, species assumed): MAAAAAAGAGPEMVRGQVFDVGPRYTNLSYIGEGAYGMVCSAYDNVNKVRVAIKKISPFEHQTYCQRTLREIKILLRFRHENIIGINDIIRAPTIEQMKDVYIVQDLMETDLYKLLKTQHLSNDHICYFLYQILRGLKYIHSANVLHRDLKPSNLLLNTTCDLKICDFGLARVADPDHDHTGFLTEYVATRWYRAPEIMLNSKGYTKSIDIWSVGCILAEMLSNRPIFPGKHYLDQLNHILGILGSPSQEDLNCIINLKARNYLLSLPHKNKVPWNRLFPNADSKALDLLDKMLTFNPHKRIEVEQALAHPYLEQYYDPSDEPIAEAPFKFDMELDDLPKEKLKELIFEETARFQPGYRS

Question: For epiregulin, which “oocytes that underwent nuclear envelope breakdown” value ([1]; 100 nM epiregulin, by 4 hours) is on record?
Answer: Approximately 90%

Question: And the “part of the LH-induced follicle cGMP decrease caused by epiregulin” value ([2]; 100 nM epiregulin, 1 hour, relative to LH)?
Answer: ~ 80%

Question: And the “follicle cGMP concentration” value ([2]; 1 hour treatment with 100 nM epiregulin)?
Answer: ~ 600 nM

Question: And the “MG/IC fluorescence ratio as percent of the basal level” value [3]?
Answer: 32%

Question: For luteinizing hormone [LH], which “cGMP as percent of the basal level” value ([4]; 1 hour after LH application) is on record?
Answer: 39%

Question: And the “cGMP as percent of the basal level” value ([2]; 1 hour after LH application)?
Answer: ~ 4%

Question: What about the “follicle cGMP concentration” value ([2]; 1 hour after LH application (350 nM), approximate) of the same compound?
Answer: ~ 100 nM

Question: And the “follicle cGMP concentration” value ([2]; 5 hours after LH application (350 nM), approximate)?
Answer: ~ 30 nM

Question: And the “MG/IC fluorescence ratio as percent of the basal level” value [3]?
Answer: 9%

Question: Which “effect on gap junction closure in response to LH” value [5] does the source give for `N#CC(=C(/N)Sc1ccccc1N)/C(C#N)=C(/N)Sc1ccccc1N` [U0126] here?
Answer: completely inhibits

Question: What about the “effect on the cGMP decrease in response to LH” value ([2]; 10 μM U0126, 1 hour pretreatment then 1 hour U0126 + LH) of the same compound?
Answer: did not have any inhibitory effect

Question: And the “meiotic resumption in response to LH in the presence of inhibitor” value [6]?
Answer: causes meiotic resumption

Question: What about the “effect on MAP kinase activation in response to LH” value (MAP kinase) of the same compound?
Answer: fully inhibit

Question: What does the source list for `COc1cc2ncnc(Nc3cccc(Cl)c3)c2cc1OC` [AG1478]?
Answer: IC50 (EGFR kinase): […]; oocytes that had resumed meiosis ([1]; 500 nM AG1478 + LH, observed at 20 hours): ~ 30%; effect on nuclear envelope breakdown in response to LH ([1]; 500 nM AG1478, observed at 6 hours): completely inhibited; effect on LH-induced EGFR phosphorylation on tyrosine 1068 (EGFR [7]): completely inhibits; inhibition of ERK2 (ERK2): not inhibited; effect on the cGMP decrease in response to LH ([4]; 500 nM AG1478): completely inhibited; cGMP as percent of the basal level ([2]; 1 hour after LH in the presence of 500 nM AG1478): ~ 15%; follicle cGMP concentration ([2]; 1 hour after LH in the presence of 500 nM AG1478 (1 hour pretreatment)): […]; LH-stimulated phosphorylation of the EGFR on tyrosine 1068 (EGFR [8]): indistinguishable from the basal level without LH; percent of activity remaining (110 kinases; seven of the 110 kinases tested): 30-50%; percent of activity remaining (110 kinases; the other 101 kinases): > 50%; percent of activity remaining (110 kinases; two of the 110 kinases tested): 10-20%; IC50 (110 kinases; 101 out of the 110 kinases tested): > 1000 nM; gap junction permeability after LH application ([3]; in the presence of 500 nM AG1478): indistinguishable from that in an untreated follicle; inhibition of ERK1 (ERK1): not inhibited
